Measurements taken from ChEMBL document CHEMBL1121883, “1-(Naphthylalkyl)-1H-imidazole derivatives, a new class of anticonvulsant agents” (J Med Chem, 1981).
Several values for one entry are separate records, joined by “and”; a condition that tells them apart may be missing. Identical values can stand only once.

Tests used:
Assay type in all cases: functional
Mus musculus [1] = assay: Compound was evaluated for anticonvulsant activity by maximal electroshock assay(MES) in mice after po administration; 69-90
Summary of the method: (§1)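 Male Hilltop ICR-derived mice (19-30 g), groups of 8-10, given compound or aqueous vehicle orally. The transcorneal 60-Hz shock (50 mA, 0.2 s) followed a 30 min pretreatment and a wire-hang neurological check (10 s). ED50 and 95% confidence limits were obtained from quantal data by the Litchfield-Wilcoxon method.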

Mus musculus [2] = assay: Compound was evaluated for anticonvulsant activity by maximal electroshock assay(MES) in mice after ip administration; 13-43
Summary of the method: (§2)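 Male Hilltop ICR-derived mice (19-30 g), groups of 8-10, dosed ip with compound or aqueous vehicle. After 15 min pretreatment, a transcorneal 60-Hz, 50 mA shock was given for 0.2 s. Just before the shock, each mouse was tested on a horizontal wire (10 s). Quantal data were analysed by Litchfield-Wilcoxon to give ED50 with 95% confidence limits.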

Mus musculus [3] = assay: Dose causing a neurological deficit in 50% of mice after ip administration.
Summary of the method: (§3)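 Traction test in male Hilltop ICR-derived mice (19-30 g, groups of 8-10) just before electroshock, 15 min after ip or 30 min after oral dosing. Mice placed on a 16-gauge, 65-cm copper wire 40 cm above the table; deficit scored as failure to stay on for 10 s. ND50 with 95% limits by Litchfield-Wilcoxon.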

Mus musculus [4] = assay: Dose causing a neurological deficit in 50% of mice following p.o. administration.; summary of the method: as §3
Mus musculus [5] = assay: Protective index defined as ND50 (p.o.) divided by MES ED50(op)
Summary of the method: (§4)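 Ratio of ND50 from the wire traction test to MES ED50, both measured by the same route (ip or oral) in the same animals. Quantal dose-response data for each were evaluated by Litchfield-Wilcoxon.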

Mus musculus [6] = assay: Protective index is defined as ND50 (i.p.) divided by MES ED50(i.p.); summary of the method: as §4
Mus musculus [7] = assay: Compound was evaluated for anticonvulsant activity by maximal electroshock assay(MES) in mice after po administration; 55-105; summary of the method: as §1
Mus musculus [8] = assay: Dose of compound causing a neurological deficit in 50% of mice after ip administration; 53-96; summary of the method: as §3
Mus musculus [9] = assay: Compound was evaluated for anticonvulsant activity by maximal electroshock assay(MES) in mice after ip administration; 18-25; summary of the method: as §2
Rattus norvegicus [10] = assay: Compound was evaluated for anticonvulsant activity by maximal electroshock assay(MES) in rat after po administration; 31-105
Summary of the method: (§5)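 Male Simonsen Sprague-Dawley-derived rats, 80-110 g, groups of 8-10, dosed with compound or aqueous vehicle; pretreatment 15 min after ip or 30 min after oral dosing. Transcorneal electroshock, 150 mA, 60 Hz, 0.2 s, given after the wire test. ED50 with 95% confidence limits from quantal data by Litchfield-Wilcoxon.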

Rattus norvegicus [11] = assay: Dose of compound causing a neurological deficit in 50% of rat after po administration.
Summary of the method: (§6)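 Rats (Simonsen Sprague-Dawley-derived, 80-110 g, groups of 8-10) placed on a suspended 16-gauge, 65-cm copper wire just before electroshock. Deficit scored as inability to remain for 8 s. Pretreatment was 15 min ip or 30 min oral. Quantal data analysed by Litchfield-Wilcoxon to give ND50 with 95% limits.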

Mus musculus [12] = assay: compound was evaluated for anticonvulsant activity by maximal electroshock assay(MES) in mice after ip administration.
Summary of the method: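 Male Hilltop ICR-derived mice, 19-30 g, groups of 8-10, given compound or aqueous vehicle […] before transcorneal electroshock (50 mA, 60 Hz, 0.2 s). Shock delivered after the traction test. ED50 with 95% confidence limits estimated from quantal data by Litchfield-Wilcoxon.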

Mus musculus [13] = assay: Compound was evaluated for anticonvulsant activity by maximal electroshock assay(MES) in mice after po administration; 16-32; summary of the method: as §1
Mus musculus [14] = assay: Dose of compound causing a neurological deficit in 50% of mice after ip administration; 13-115; summary of the method: as §3
Rattus norvegicus [15] = assay: Compound was evaluated for anticonvulsant activity by maximal electroshock assay(MES) in rat after ip administration; 5.3-12; summary of the method: as §5
Rattus norvegicus [16] = assay: Compound was evaluated for anticonvulsant activity by maximal electroshock assay(MES) in rat after po administration; 11-42; summary of the method: as §5
Rattus norvegicus [17] = assay: Dose of compound causing a neurological deficit in 50% of rat after ip administration; 26-92; summary of the method: as §6
Mus musculus [18] = assay: Compound was evaluated for anticonvulsant activity by maximal electroshock assay(MES) in mice after ip administration; 62-102; summary of the method: as §2
Mus musculus [19] = assay: Dose of compound causing a neurological deficit in 50% of mice after ip administration; 79-125; summary of the method: as §3
Rattus norvegicus [20] = assay: Compound was evaluated for anticonvulsant activity by maximal electroshock assay(MES) in rat after po administration; 34-83; summary of the method: as §5
Rattus norvegicus [21] = assay: Dose of compound causing a neurological deficit in 50% of rat after ip administration.; summary of the method: as §6
Mus musculus [22] = assay: Compound was evaluated for anticonvulsant activity by maximal electroshock assay(MES) in mice after ip administration; 14-23; summary of the method: as §2
Rattus norvegicus [23] = assay: Compound was evaluated for anticonvulsant activity by maximal electroshock assay(MES) in rat after ip administration; 8-23; summary of the method: as §5
Mus musculus [24] = assay: Compound was evaluated for anticonvulsant activity by maximal electroshock assay(MES) in mice after po administration; 29-53; summary of the method: as §1
Mus musculus [25] = assay: Compound was evaluated for anticonvulsant activity by maximal electroshock assay(MES) in mice after ip administration; 12-15; summary of the method: as §2
Mus musculus [26] = assay: Dose of compound causing a neurological deficit in 50% of mice after ip administration; 61-69; summary of the method: as §3
Rattus norvegicus [27] = assay: Compound was evaluated for anticonvulsant activity by maximal electroshock assay(MES) in rat after ip administration; 1.2-6.2
Rattus norvegicus [28] = assay: Dose of compound causing a neurological deficit in 50% of rat after ip administration; 35-83; summary of the method: as §6
Mus musculus [29] = assay: Compound was evaluated for anticonvulsant activity by maximal electroshock assay(MES) in mice after ip administration; 9-26; summary of the method: as §2
Mus musculus [30] = assay: Dose of compound causing a neurological deficit in 50% of mice after ip administration; 17-61; summary of the method: as §3
Mus musculus [31] = assay: Compound was evaluated for anticonvulsant activity by maximal electroshock assay(MES) in mice after po administration; 68-149; summary of the method: as §1
Mus musculus [32] = assay: Anticonvulsant activity in mouse maximal electroshock assay following i.p. administration.; conditions: ip; summary of the method: as §2
Mus musculus [33] = assay: Dose of compound causing a neurological deficit in 50% of mice after ip administration; summary of the method: as §3
Mus musculus [34] = assay: Compound was evaluated for anticonvulsant activity by maximal electroshock assay(MES) in mice after po administration; 41-77; summary of the method: as §1
Mus musculus [35] = assay: Dose of compound causing a neurological deficit in 50% of mice after ip administration; 16-49; summary of the method: as §3
Mus musculus [36] = assay: Compound was evaluated for anticonvulsant activity by maximal electroshock assay(MES) in mice after ip administration; 13-19; summary of the method: as §2
Mus musculus [37] = assay: Dose of compound causing a neurological deficit in 50% of mice after ip administration; 25-30; summary of the method: as §3

## Cc1cc2ccc(C(=O)Cn3ccnc3)cc2cc1C.Cl
Mus musculus [1]
  ED50: 78 mg/kg
Mus musculus [2]
  ED50: 25 mg/kg
Mus musculus [3]
  ND50: >100 mg/kg
Mus musculus [4]
  ND50: >100 mg/kg
Mus musculus [5]
  PI: >1.3
Mus musculus [6]
  PI: >4

## Cc1ccc2cccc(C(=O)Cn3ccnc3)c2c1.Cl
Mus musculus [7]
  ED50: 74 mg/kg
Mus musculus [8]
  ND50: 73 mg/kg
Mus musculus [4]
  ND50: >300 mg/kg
Mus musculus [9]
  ED50: 22 mg/kg
Rattus norvegicus [10]
  ED50: 52 mg/kg
Rattus norvegicus [11]
  ND50: >100 mg/kg
Mus musculus [5]
  PI: >4.1 and >1.9
Mus musculus [6]
  PI: 3.3

## COC(Cn1ccnc1)(OC)c1ccc2ccccc2c1
Mus musculus [3]
  ND50: >40 mg/kg
Mus musculus [12]
  ED50: > 40 mg/kg

## Cl.c1ccc2c(C3(Cn4ccnc4)OCCO3)cccc2c1
Mus musculus [13]
  ED50: 23 mg/kg
Mus musculus [14]
  ND50: 28 mg/kg
Mus musculus [4]
  ND50: >100 mg/kg
Rattus norvegicus [15]
  ED50: 7.8 mg/kg
Rattus norvegicus [16]
  ED50: 22 mg/kg
Rattus norvegicus [17]
  ND50: 44 mg/kg
Rattus norvegicus [11]
  ND50: ~200 mg/kg
Mus musculus [5]
  PI: >4.3 and ~9

## COc1cc2cccc(C(=O)Cn3ccnc3)c2cc1OC.Cl
Mus musculus [18]
  ED50: 79 mg/kg
Mus musculus [3]
  ND50: >100 mg/kg
Mus musculus [6]
  PI: >1.3

## Cl.O=C(OC(Cn1ccnc1)c1ccc2ccccc2c1)c1ccccc1 (stereo not drawn)
Mus musculus [19]
  ND50: 99 mg/kg
Rattus norvegicus [20]
  ED50: 53 mg/kg
Rattus norvegicus [21]
  ND50: >100 mg/kg
Rattus norvegicus [11]
  ND50: >100 mg/kg
Mus musculus [6]
  PI: 5.2
Mus musculus [22]
  ED50: 19 mg/kg
Rattus norvegicus [23]
  ED50: 14 mg/kg

## Br.CCc1ccc2cccc(C(=O)Cn3ccnc3)c2c1
Mus musculus [24]
  ED50: 40 mg/kg
Mus musculus [25]
  ED50: 13 mg/kg
Mus musculus [26]
  ND50: 65 mg/kg
Mus musculus [4]
  ND50: >100 mg/kg
Rattus norvegicus [27]
  ED50: 3.1 mg/kg
Rattus norvegicus [28]
  ND50: 53 mg/kg
Mus musculus [5]
  PI: >2.5

## O=S(=O)(O)O.c1ccc(OC(Cn2ccnc2)c2ccc3ccccc3c2)cc1 (stereo not drawn)
Mus musculus [29]
  ED50: 15 mg/kg
Mus musculus [30]
  ND50: 32 mg/kg
Mus musculus [6]
  PI: 2.1

## CCc1ccc2cc(C3(Cn4ccnc4)OCCO3)ccc2c1.Cl
Mus musculus [31]
  ED50: 100 mg/kg
Mus musculus [32]
  ED50: 25 mg/kg
Mus musculus [33]
  ND50: >100 mg/kg
Mus musculus [4]
  ND50: >200 mg/kg
Mus musculus [5]
  PI: >2
Mus musculus [6]
  PI: >4

## Cl.c1ccc2cc(C3(Cn4ccnc4)OCCCO3)ccc2c1
Mus musculus [34]
  ED50: 57 mg/kg
Mus musculus [35]
  ND50: 30 mg/kg
Mus musculus [4]
  ND50: >100 mg/kg
Mus musculus [5]
  PI: >1.7
Mus musculus [6]
  PI: 1.8

## CCCCOC(Cn1ccnc1)c1cccc2ccccc12 (stereo not drawn)
Mus musculus [36]
  ED50: 16 mg/kg
Mus musculus [37]
  ND50: 27 mg/kg
Mus musculus [6]
  PI: 1.7
